Source: ChEMBL document CHEMBL4145619, “Computer-Assisted Discovery of Retinoid X Receptor Modulating Natural Products and Isofunctional Mimetics” (J Med Chem, 2018)
Calls of active or inactive are those of the source. No cut-off for these calls is given here.

Assays:
Format in all cases: cell-based
[1] = molecular target: T1, Retinoic acid receptor RXR-beta (Homo sapiens) (UniProt P28702); assay: Transactivation of human Gal4-fused RXRbeta LBD expressed in HEK293T cells after 12 to 14 hrs by dual-glo luciferase assay relative to bexarotene
T1 sequence (whole entry): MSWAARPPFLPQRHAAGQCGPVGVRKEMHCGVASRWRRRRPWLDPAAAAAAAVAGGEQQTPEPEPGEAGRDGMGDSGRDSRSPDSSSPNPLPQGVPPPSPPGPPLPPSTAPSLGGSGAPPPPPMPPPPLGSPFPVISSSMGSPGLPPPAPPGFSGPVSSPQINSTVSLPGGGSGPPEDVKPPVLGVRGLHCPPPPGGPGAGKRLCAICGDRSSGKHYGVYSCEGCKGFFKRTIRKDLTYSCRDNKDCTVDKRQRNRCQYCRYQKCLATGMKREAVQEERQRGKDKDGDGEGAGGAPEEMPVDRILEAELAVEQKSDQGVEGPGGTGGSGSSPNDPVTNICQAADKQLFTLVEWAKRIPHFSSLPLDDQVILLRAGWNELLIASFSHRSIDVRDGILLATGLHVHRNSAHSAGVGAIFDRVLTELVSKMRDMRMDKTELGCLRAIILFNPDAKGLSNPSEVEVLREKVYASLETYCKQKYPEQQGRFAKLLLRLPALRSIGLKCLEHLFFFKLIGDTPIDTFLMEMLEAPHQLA

[2] = molecular target: T2, Retinoic acid receptor alpha (Homo sapiens) (UniProt P10276); assay: Transactivation of human Gal4-fused RARalpha LBD expressed in HEK293T cells at 30 uM after 12 to 14 hrs by dual-glo luciferase assay
T2 sequence (whole entry): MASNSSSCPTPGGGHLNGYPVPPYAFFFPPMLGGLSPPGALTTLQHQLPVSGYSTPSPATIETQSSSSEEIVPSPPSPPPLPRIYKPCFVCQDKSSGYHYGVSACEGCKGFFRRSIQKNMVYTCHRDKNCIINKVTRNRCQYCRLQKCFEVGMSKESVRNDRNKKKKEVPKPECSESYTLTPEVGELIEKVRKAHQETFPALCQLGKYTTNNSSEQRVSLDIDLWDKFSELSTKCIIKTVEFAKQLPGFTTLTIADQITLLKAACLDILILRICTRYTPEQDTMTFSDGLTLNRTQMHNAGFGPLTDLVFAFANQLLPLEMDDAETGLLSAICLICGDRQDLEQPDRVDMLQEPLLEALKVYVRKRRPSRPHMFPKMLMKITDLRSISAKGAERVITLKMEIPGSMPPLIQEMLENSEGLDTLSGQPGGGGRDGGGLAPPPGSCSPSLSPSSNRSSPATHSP
Outline: (§1)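 Single-concentration selectivity profiling in Gal4-hybrid reporter gene assays in HEK293T cells. Each nuclear receptor construct (RAR, PPAR, LXR, FXR, CAR, VDR, PXR, RXR) was tested at 30 μM.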

[3] = molecular target: Retinoid X receptor (Homo sapiens) (UniProt P28702+P48443+P19793); assay: Transactivation of RXR in human HepG2 cells assessed as induction of apoE mRNA expression at 30 uM after 8 hrs by qRT-PCR analysis
Outline: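 HepG2 cells were treated and ABCA1 or ApoE mRNA levels measured. Results are given as mean fold induction versus 0.1% DMSO vehicle ± SEM, n = 3. Significance was set at p < 0.05, 0.01 or 0.001.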

[4] = molecular target: T3, Oxysterols receptor LXR-beta (Homo sapiens) (UniProt P55055); assay: Transactivation of human Gal4-fused LXRbeta LBD expressed in HEK293T cells at 30 uM after 12 to 14 hrs by dual-glo luciferase assay; outline: as §1
T3 sequence (whole entry): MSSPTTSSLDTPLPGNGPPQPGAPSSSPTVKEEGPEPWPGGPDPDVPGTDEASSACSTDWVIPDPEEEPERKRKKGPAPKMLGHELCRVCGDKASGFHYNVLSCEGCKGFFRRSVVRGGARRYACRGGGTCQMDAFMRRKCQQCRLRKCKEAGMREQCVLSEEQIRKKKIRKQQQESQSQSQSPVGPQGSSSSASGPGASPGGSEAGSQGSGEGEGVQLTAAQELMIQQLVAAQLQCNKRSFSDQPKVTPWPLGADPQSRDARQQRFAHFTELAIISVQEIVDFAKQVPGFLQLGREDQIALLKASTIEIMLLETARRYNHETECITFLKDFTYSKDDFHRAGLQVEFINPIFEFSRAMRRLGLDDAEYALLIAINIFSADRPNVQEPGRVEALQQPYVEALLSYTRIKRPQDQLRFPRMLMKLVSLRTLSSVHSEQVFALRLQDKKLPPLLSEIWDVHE

[5] = molecular target: T1, Retinoic acid receptor RXR-beta (Homo sapiens); assay: Transactivation of human Gal4-fused RXRbeta LBD expressed in HEK293T cells at 30 uM after 12 to 14 hrs by dual-glo luciferase assay; outline: as §1
[6] = molecular target: T4, Retinoic acid receptor RXR-gamma (Homo sapiens) (UniProt P48443); assay: Transactivation of human Gal4-fused RXRgamma LBD expressed in HEK293T cells after 12 to 14 hrs by dual-glo luciferase assay relative to bexarotene
T4 sequence (whole entry): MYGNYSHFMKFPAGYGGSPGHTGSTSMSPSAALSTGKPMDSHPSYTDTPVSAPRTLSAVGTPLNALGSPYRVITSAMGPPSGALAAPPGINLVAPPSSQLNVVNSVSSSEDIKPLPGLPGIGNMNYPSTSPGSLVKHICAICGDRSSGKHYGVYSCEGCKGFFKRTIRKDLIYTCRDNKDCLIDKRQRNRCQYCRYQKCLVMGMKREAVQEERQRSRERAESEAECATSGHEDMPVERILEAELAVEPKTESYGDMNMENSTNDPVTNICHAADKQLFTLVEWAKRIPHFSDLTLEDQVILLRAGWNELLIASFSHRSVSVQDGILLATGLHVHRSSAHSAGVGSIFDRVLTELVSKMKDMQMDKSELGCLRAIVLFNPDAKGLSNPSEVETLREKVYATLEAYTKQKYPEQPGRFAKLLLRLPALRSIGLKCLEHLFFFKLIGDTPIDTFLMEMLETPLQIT

[7] = molecular target: T5, Peroxisome proliferator-activated receptor delta (Homo sapiens) (UniProt Q03181); assay: Transactivation of human Gal4-fused PPARdelta LBD expressed in HEK293T cells at 30 uM after 12 to 14 hrs by dual-glo luciferase assay; outline: as §1
T5 sequence (whole entry): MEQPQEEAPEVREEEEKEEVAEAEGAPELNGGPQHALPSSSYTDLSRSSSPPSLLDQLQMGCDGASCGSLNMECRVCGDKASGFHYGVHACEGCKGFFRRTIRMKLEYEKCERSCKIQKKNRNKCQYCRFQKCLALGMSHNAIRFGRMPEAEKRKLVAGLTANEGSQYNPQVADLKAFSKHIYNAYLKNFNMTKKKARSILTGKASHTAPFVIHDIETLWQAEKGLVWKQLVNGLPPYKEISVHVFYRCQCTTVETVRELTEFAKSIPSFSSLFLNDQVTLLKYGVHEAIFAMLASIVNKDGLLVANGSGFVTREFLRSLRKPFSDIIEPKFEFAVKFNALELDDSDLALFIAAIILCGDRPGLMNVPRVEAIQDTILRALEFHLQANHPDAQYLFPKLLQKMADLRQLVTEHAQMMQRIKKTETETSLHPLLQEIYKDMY

Chain of Retinoid X receptor (Homo sapiens) (P19793 whole entry, looked up, one chain of several): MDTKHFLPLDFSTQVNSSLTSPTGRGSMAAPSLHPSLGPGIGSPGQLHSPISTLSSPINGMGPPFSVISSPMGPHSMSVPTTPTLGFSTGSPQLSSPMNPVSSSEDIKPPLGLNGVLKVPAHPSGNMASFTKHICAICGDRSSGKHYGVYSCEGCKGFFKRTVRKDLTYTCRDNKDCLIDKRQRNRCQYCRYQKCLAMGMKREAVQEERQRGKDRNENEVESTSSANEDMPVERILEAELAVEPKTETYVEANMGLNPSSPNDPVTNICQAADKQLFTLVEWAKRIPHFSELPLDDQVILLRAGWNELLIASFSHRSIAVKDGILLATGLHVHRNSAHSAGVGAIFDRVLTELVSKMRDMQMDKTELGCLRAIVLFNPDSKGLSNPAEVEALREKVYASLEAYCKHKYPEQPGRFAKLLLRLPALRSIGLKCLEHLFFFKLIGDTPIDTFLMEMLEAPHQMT

- fold change (FC) [1]: 69
- Activity [2]: inactive
- Activity [3]: Active
- Activity [4]: inactive
- Activity [5]: Active
- fold change (FC) [6]: 4
- Activity [7]: inactive
Compound: CC1=C2[C@H](/C=C(\C)C(=O)O)CC[C@@H](C)[C@H]2CC1 [VALERENIC ACID]
